# Activity calls are given as the source filed them. The calls are words filed in the database; no cut-off is given here.
# Key:
# Porphyromonas gingivalis [1] = experiment: Antibacterial activity against Porphyromonas gingivalis ATCC 33277 after 24 hrs; type: functional
# Method in brief: (§1)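 Broth microdilution in THB-HK: 24 h cultures diluted to OD655 0.2, mixed 1:1 with compound (0–40 µg/mL, twofold steps from 0.63), 24 h at 37 °C anaerobic (N2-H2-CO2 80:10:10); growth by OD655 relative to untreated. MIC = lowest concentration with no growth; MBC from no-growth wells plated on THB-HK agar, 5 days anaerobic. Triplicate, two independent experiments.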
# Fusobacterium nucleatum = experiment: Antibacterial activity against Fusobacterium nucleatum ATCC 25586 after 24 hrs; type: functional; method in brief: as §1
# Prevotella intermedia [2] = experiment: Antibacterial activity against Prevotella intermedia ATCC 25611 after 24 hrs; type: functional; method in brief: as §1
# Prevotella intermedia [3] = experiment: Antibacterial activity against Prevotella intermedia ATCC 25611 assessed as reduction of bacterial growth at 1.25 ug/ml after 24 hrs; type: functional; parameters: scale not given: the % may be the effect or the level left; method in brief: as §1
# Porphyromonas gingivalis [4] = experiment: Antibacterial activity against 14C-labeled Porphyromonas gingivalis ATCC 33277 assessed as inhibition of adhesion to human GMSM-K cells after 30 mins by scintillation counting; type: functional, cell-based
# Method in brief: (§2)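 14C-amino acid-labelled (20 µCi/mL, 16 h, anaerobic) mid-log P. gingivalis washed in PBS pH 7.2, suspended to OD655 0.8 in prereduced PBS; mixed with compound (final 0, 0.2, 1, 5 µg/mL) and added to confluent GMSM-K monolayers for 30 min at 37 °C; unbound cells washed off, bound bacteria released with 0.5 M NaOH, scintillation counted. Triplicate, three independent assays, mean ± SD.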
# Porphyromonas gingivalis [5] = experiment: Antibacterial activity against 14C-labeled Porphyromonas gingivalis ATCC 33277 assessed as inhibition of adhesion to human GMSM-K cells at 0.2 ug/ml after 30 mins by scintillation counting; type: functional, cell-based; method in brief: as §2
# Porphyromonas gingivalis [6] = experiment: Antibacterial activity against 14C-labeled Porphyromonas gingivalis ATCC 33277 assessed as inhibition of adhesion to human GMSM-K cells at 1 ug/ml after 30 mins by scintillation counting relative to control; type: functional; details: ATCC 33277, GMSM-K, 0.5 h; method in brief: as §2
# Porphyromonas gingivalis [7] = experiment: Antibacterial activity against 14C-labeled Porphyromonas gingivalis ATCC 33277 assessed as inhibition of adhesion to human GMSM-K cells at 5 ug/ml after 30 mins by scintillation counting relative to control; type: functional; details: ATCC 33277, GMSM-K, 0.5 h; method in brief: as §2
# U-937 [8] = experiment: Antiinflammatory activity in human U937 cells assessed as inhibition of LPS-induced IL1-beta production at 5 ug/ml treated 2 hrs before LPS challenge measured after 24 hrs by ELISA; type: functional
# Method in brief: (§3)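 PMA-differentiated U937 macrophages (10 ng/mL PMA 48 h, then 24 h rest) at 1 × 10^6 cells/mL in RPMI with 1% FBS; compound (0, 0.2, 1, 5 µg/mL) for 2 h, then A. actinomycetemcomitans ATCC 29522 LPS (1 µg/mL final) for 24 h, 37 °C 5% CO2. Supernatant cytokines and MMP-9 by ELISA (A450, 550 correction). Triplicate, two experiments, t test.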
# U-937 [9] = experiment: Antiinflammatory activity in human U937 cells assessed as inhibition of LPS-induced IL-8 production at 5 ug/ml treated 2 hrs before LPS challenge measured after 24 hrs by ELISA; type: functional; method in brief: as §3
# U-937 [10] = experiment: Antiinflammatory activity in human U937 cells assessed as inhibition of LPS-induced TNFalpha production at 5 ug/ml treated 2 hrs before LPS challenge measured after 24 hrs by ELISA; type: functional; method in brief: as §3
# U-937 [11] = experiment: Antiinflammatory activity in human U937 cells assessed as inhibition of LPS-induced IL-6 production at 5 ug/ml treated 2 hrs before LPS challenge measured after 24 hrs by ELISA; type: functional; method in brief: as §3
# U-937 [12] = experiment: Antiinflammatory activity in human U937 cells assessed as inhibition of LPS-induced CCL5 production at 5 ug/ml treated 2 hrs before LPS challenge measured after 24 hrs by ELISA; type: functional; method in brief: as §3
# U-937 [13] = experiment: Antiinflammatory activity in human U937 cells assessed as inhibition of LPS-induced PGE2 production at 5 ug/ml treated 2 hrs before LPS challenge measured after 24 hrs; type: functional, cell-based
# U-937 [14] = experiment: Antiinflammatory activity in human U937 cells assessed as inhibition of IL1-beta production at 5 ug/ml after 24 hrs by ELISA; type: functional, cell-based; method in brief: as §3
# U-937 [15] = experiment: Antiinflammatory activity in human U937 cells assessed as inhibition of IL-8 production at 5 ug/ml after 24 hrs by ELISA; type: functional, cell-based; method in brief: as §3
# U-937 [16] = experiment: Antiinflammatory activity in human U937 cells assessed as inhibition of TNFalpha production at 5 ug/ml after 24 hrs by ELISA; type: functional, cell-based; method in brief: as §3
# U-937 [17] = experiment: Antiinflammatory activity in human U937 cells assessed as inhibition of IL-6 production at 5 ug/ml after 24 hrs by ELISA; type: functional, cell-based; method in brief: as §3
# U-937 [18] = experiment: Antiinflammatory activity in human U937 cells assessed as inhibition of CCL5 production at 5 ug/ml after 24 hrs by ELISA; type: functional, cell-based; method in brief: as §3
# U-937 [19] = experiment: Antiinflammatory activity in human U937 cells assessed as inhibition of PGE2 production at 5 ug/ml after 24 hrs; type: functional, cell-based
# U-937 [20] = experiment: Antiinflammatory activity in human U937 cells assessed as inhibition of LPS-induced MMP9 production at 1 ug/ml treated 2 hrs before LPS challenge measured after 24 hrs by ELISA; type: functional, cell-based; method in brief: as §3
# U-937 [21] = experiment: Antiinflammatory activity in human U937 cells assessed as inhibition of LPS-induced MMP9 production at 5 ug/ml treated 2 hrs before LPS challenge measured after 24 hrs by ELISA; type: functional, cell-based; method in brief: as §3
# U-937 [22] = experiment: Antiinflammatory activity in human U937 cells assessed as inhibition of LPS-induced NF-kappaB p65 activation at 5 ug/ml treated 1 hrs before LPS challenge measured after 1 hr; type: functional, cell-based
# Method in brief: (§4)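 PMA-differentiated U937 macrophages given compound at 5 µg/mL for 1 h, then A. actinomycetemcomitans LPS at 1 µg/mL for 1 h, 37 °C 5% CO2. Whole-cell extracts adjusted to 1 mg/mL protein; NF-κB p65 and AP-1 activation measured by Trans-AM kits. Unstimulated and compound-free controls included; triplicate, three independent experiments.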
# U-937 [23] = experiment: Antiinflammatory activity in human U937 cells assessed as inhibition of LPS-induced AP-1 activation at 5 ug/ml treated 1 hrs before LPS challenge measured after 1 hr; type: functional, cell-based; method in brief: as §4
# [24] = Cytotoxicity against human GMSM-K cells assessed as reduction of cell viability at up to 50 ug/ml after 2 hrs by MTT assay; type: cell-based
# Method in brief: (§5)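 MTT colorimetric viability assay on GMSM-K epithelial cells and PMA-differentiated U937 macrophages after 2 h exposure to compound at up to 50 µg/mL.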
# U-937 [25] = experiment: Cytotoxicity against human U937 cells assessed as reduction of cell viability at up to 50 ug/ml after 2 hrs by MTT assay; type: cell-based; details: u-937, 2 h; method in brief: as §5
smiles,measurement,setting,value
CC(C)=CCOc1ccc(C(=O)/C=C/c2ccc(O)cc2)c(O)c1,Activity,Porphyromonas gingivalis [1],Dose-dependent effect
same,MBC,"Porphyromonas gingivalis [1]; ATCC 33277, 24 h",10 µg/mL
same,MIC,"Porphyromonas gingivalis [1]; ATCC 33277, 24 h",5 µg/mL
same,Activity,Fusobacterium nucleatum,Dose-dependent effect
same,MBC,"Fusobacterium nucleatum; ATCC 25586, 24 h",> 40 µg/mL
same,MIC,"Fusobacterium nucleatum; ATCC 25586, 24 h",40 µg/mL
same,Activity,Prevotella intermedia [2],Dose-dependent effect
same,MBC,"Prevotella intermedia [2]; ATCC 25611, 24 h",5 µg/mL
same,MIC,"Prevotella intermedia [2]; ATCC 25611, 24 h",2.5 µg/mL
same,Activity,Prevotella intermedia [3],45%
same,inhibition,Porphyromonas gingivalis [4],Dose-dependent effect
same,inhibition,Porphyromonas gingivalis [5],inactive
same,inhibition at 1 µg/mL,Porphyromonas gingivalis [6],31%
same,inhibition at 5 µg/mL,Porphyromonas gingivalis [7],36%
same,inhibition at 5 µg/mL,U-937 [8],29%
same,inhibition at 5 µg/mL,U-937 [9],38%
same,inhibition at 5 µg/mL,U-937 [10],23%
same,inhibition at 5 µg/mL,U-937 [11],50%
same,inhibition at 5 µg/mL,U-937 [12],67%
same,inhibition,U-937 [13],Active
same,inhibition,U-937 [14],inactive
same,inhibition,U-937 [15],inactive
same,inhibition,U-937 [16],inactive
same,inhibition,U-937 [17],inactive
same,inhibition,U-937 [18],inactive
same,inhibition,U-937 [19],inactive
same,inhibition,U-937 [20],Active
same,inhibition,U-937 [21],Active
same,inhibition,U-937 [22],Active
same,inhibition,U-937 [23],Active
same,Activity,[24],Non-toxic
same,Activity,U-937 [25],Non-toxic

# Source: ChEMBL document CHEMBL1667730, “Antibacterial and anti-inflammatory activities of 4-hydroxycordoin: potential therapeutic benefits” (J Nat Prod, 2011)
